Screening results deposited in PubChem by several laboratories.
Sampled rows, rich in hits. Any-hit rate of the full collection: about 5.4%.
T cruzi inh: blocks replication of Trypanosoma cruzi; 300,000 compounds, 1.4% hits; inhibition, % (concentration not given with the values); T. cruzi beta-gal in NIH3T3, luminescence, 90 h;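 active = mean inhibition across valid replicates above about 55%, limit read from the data; inconclusive = mean below that limit but half or more replicates reach it; inactive = mean below it, under half of replicates reach it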;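 also: signal also drops with host cell toxicity which is not excluded here; higher percent means less beta-gal luminescence so fewer parasites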
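Material: NIH/3T3 host cells with β-galactosidase reporter T. cruzi; Input: 5,000 host fibroblasts per well; Medium: DMEM, 2% fetal bovine serum; Compound: 50 nL DMSO compound solution per well; Schedule: 3 h host attachment, then at least 90 h co-culture; Detection: luminescent β-galactosidase signal after 60 min lysis.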
Mdm2 MdmX PPI: disrupts the human Mdm2-MdmX interaction. O15151+Q00987. SaOS-2 split-luciferase Mdm2/MdmX complementation, luminescence. inhibition, % at 8 µM. 330,000 compounds, 3% hits;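 active = inhibition of at least 50% at 8 µM in the primary screen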
Target sequence (O15151 whole entry, looked up): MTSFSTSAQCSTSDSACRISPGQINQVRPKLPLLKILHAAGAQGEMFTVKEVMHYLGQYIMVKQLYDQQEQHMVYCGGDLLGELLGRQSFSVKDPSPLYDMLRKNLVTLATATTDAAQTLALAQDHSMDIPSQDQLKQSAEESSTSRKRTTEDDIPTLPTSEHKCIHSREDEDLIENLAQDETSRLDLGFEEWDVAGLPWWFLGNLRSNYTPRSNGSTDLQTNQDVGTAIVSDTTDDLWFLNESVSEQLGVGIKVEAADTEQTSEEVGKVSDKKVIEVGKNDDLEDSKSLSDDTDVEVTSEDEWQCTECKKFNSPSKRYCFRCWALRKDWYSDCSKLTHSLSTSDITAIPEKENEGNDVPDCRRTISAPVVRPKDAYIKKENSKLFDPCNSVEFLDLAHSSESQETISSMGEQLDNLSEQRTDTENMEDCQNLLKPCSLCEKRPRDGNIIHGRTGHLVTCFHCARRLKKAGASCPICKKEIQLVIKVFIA
Target sequence (Q00987 whole entry, looked up): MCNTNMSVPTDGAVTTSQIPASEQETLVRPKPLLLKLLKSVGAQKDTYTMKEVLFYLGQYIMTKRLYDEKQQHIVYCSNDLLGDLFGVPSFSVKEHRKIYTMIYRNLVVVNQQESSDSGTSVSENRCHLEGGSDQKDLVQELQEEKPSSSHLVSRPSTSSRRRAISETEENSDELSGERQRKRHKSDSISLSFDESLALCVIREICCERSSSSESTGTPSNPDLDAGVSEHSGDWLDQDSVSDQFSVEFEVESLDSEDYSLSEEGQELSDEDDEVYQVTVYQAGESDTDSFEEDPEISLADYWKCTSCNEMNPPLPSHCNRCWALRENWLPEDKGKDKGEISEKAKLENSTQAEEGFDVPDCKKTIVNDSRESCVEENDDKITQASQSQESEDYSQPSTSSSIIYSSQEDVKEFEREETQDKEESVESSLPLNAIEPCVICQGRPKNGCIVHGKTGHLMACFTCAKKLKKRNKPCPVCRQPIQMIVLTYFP
aSyn UTR inh: MLPCN primary screen, SNCA 5' untranslated region; 300,000 compounds, 0.82% hits; inhibition, % (tested at 7.5 µM); alpha-synuclein 5'UTR reporter, inhibitor activity; in the data active = inhibition above about 60%; inconclusive = no clear call, values can overlap the other calls;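 also: H4 neuroglioblastoma cells stably carrying SNCA 5'UTR luciferase fusion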
CSC inhib: cancer stem cell inhibition. cancer stem cell-like cells viability, luminescence. inhibition, % at 7.5 µM. 300,000 compounds, 1.1% hits; in the data active = inhibition above about 75%; inconclusive = no clear call, values can overlap the other calls; tested in HMLE shEcad cells
SKKanGAS inh: blocks kanamycin growth of S. pyogenes SKKanGAS strain | BacTiter-Glo, 6 h | inhibition, % at 7.5 µM | 300,000 compounds, 1.3% hits | AID 1662;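 active = mean replicate score, as percent of positive control median, at least 50; inconclusive = mean below 50 but one replicate at or above 50; inactive = mean and every replicate below 50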;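 also: strain carries kanamycin resistance gene driven by streptokinase promoter and grows in 40 µg/ml kanamycin; loss of luminescence reflects streptokinase promoter inhibition or plain growth inhibition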
Large screens that a line does not name were inactive.

Nc1ccc(C(=O)OCC(=O)N2c3ccccc3Sc3ccccc32)cc1[N+](=O)[O-]	none (no result: T cruzi inh, Mdm2 MdmX PPI, aSyn UTR inh, SKKanGAS inh)
CCCCOC(=O)Nc1nnc(C(C)C)s1	T cruzi inh 64
CCOc1ccc(C(=O)NCC2CCCN2S(=O)(=O)c2cccs2)cc1 (centres undefined)	SKKanGAS inh 53 (no result: CSC inhib)
Cc1ccc(OCCn2c(NC(=O)c3ccco3)nc3ccccc32)cc1	aSyn UTR inh 67, SKKanGAS inh 66
COc1ccc(/C=c2\s/c(=C/C(=O)c3ccc(C)cc3)[nH]c2=O)cc1OC	SKKanGAS inh 62
O=C(N/N=C/c1cc([N+](=O)[O-])ccc1O)c1cc(-c2ccccc2)nc2ccccc12	aSyn UTR inh 81, SKKanGAS inh 90
CCOc1ccc(N(C)S(=O)(=O)c2ccc(C)c(C(=O)N3CCN(Cc4ccc5c(c4)OCO5)CC3)c2)cc1	none (no result: T cruzi inh, aSyn UTR inh, SKKanGAS inh)
CN(CCO)c1ccc(-c2nn(C)c(=O)c3ccccc23)cc1[N+](=O)[O-]	none
O=C(OCC1OC(n2cc(Br)c(=O)[nH]c2=O)C(Br)C1O)c1ccccc1 (centres undefined)	none
COc1cc(/C=C2\SC(=S)N(CCC(=O)Nc3cccc(O)c3)C2=O)cc(OC)c1OC	SKKanGAS inh 57
CN(NC(=O)c1ccc(Cl)cc1)c1nc(-c2ccccc2)nnc1C(F)(F)F	none
Cn1c(=S)[nH]c2sc3c(c2c1=O)CCC(C(C)(C)C)C3 (centres undefined)	SKKanGAS inh 79
COc1ccc(C(=O)/C=C/c2ccccc2F)c(OC(=O)c2ccc([N+](=O)[O-])cc2)c1	none
N#CC1=C(N)NC(SCc2ccc(Br)cc2)=C(C#N)C12CCCCC2	T cruzi inh 66
Fc1ccc2c(c1)C(c1ccc(N3CCOCC3)cc1)=NNC(c1cccs1)=N2	none
CCN(C[C@H]1N[C@@](CC)(C(=O)OC)[C@H]2C(=O)N(C)C(=O)[C@@H]12)C(=O)Nc1ccc(Cl)cc1	none (no result: T cruzi inh, aSyn UTR inh, CSC inhib, SKKanGAS inh)
CN(Cc1ccccc1)S(=O)(=O)c1ccc(C(=O)Nc2nnc(C3CC3)o2)cc1	aSyn UTR inh inconclusive, SKKanGAS inh 79
CCOc1ccc(-c2cc(CCCC(=O)Nc3cc(OC)ccc3OC)no2)cc1	aSyn UTR inh 83
CC(=O)c1sc(NC(=O)C(C)Oc2ccc3c(C)cc(=O)oc3c2)nc1C (centres undefined)	none
CN1c2ccccc2Sc2cc(N)ccc21	T cruzi inh 71
COc1ccccc1NC(=O)CSc1nccc(-c2ccco2)n1	none (no result: T cruzi inh, aSyn UTR inh, CSC inhib, SKKanGAS inh)
O=C1C2C3C=CC(C3)C2C(=O)N1/N=C/c1cn(Cc2ccc(F)cc2)c2ccccc12 (centres undefined)	none
Cc1c(NC(=O)Nc2ccc(Cl)cc2Cl)c(=O)n(-c2ccccc2)n1C	none
CC[C@@H]1C/C=C\Cc2ccccc2[C@@H](C(=O)C[C@H](O)CC(C)=O)OC1=O	none (no result: T cruzi inh, aSyn UTR inh, SKKanGAS inh)
COc1ccc(N2CCN(C(=O)CSc3ncnc4scc(-c5ccc(C)cc5)c34)CC2)cc1	T cruzi inh 76
CCN(CC)CCNCC(O)(c1ccc(Cl)cc1)c1ccc(Cl)cc1	none
Cc1cc(C)c(C(=O)N2CCCC(N3CCN(c4ccc(F)cc4)CC3)C2)o1 (centres undefined)	none
CC(OC(=O)C1CCCCC1)C(=O)Nc1ccc(S(N)(=O)=O)cc1 (centres undefined)	none (no result: T cruzi inh, aSyn UTR inh, SKKanGAS inh)
CC1=CC(=C2C(=O)c3ccccc3C2=O)C=C(C)N1Cc1ccco1	none
O=C(NCc1cn(-c2ccccc2)nc1-c1ccc(F)cc1)c1cccc([N+](=O)[O-])c1	T cruzi inh 61
CN(CC(=O)Nc1ccccc1Cl)C(=O)c1ccc(COc2ccccc2)cc1	none
CCc1cccc(CC)c1C(OC(C)=O)c1cccnc1 (centres undefined)	none
COc1ccc(OCCOCCN2CCc3ccccc3C2)cc1	T cruzi inh 58
CCOC(=O)C1=CC[C@H]2c3c(c4ccccc4n3C)C(=O)C1N2Cc1ccccc1	none (no result: T cruzi inh, aSyn UTR inh, CSC inhib, SKKanGAS inh)
COc1cc(NC(=O)c2ccco2)c(C(=O)OCC(=O)c2c[nH]c3ccccc23)cc1OC	CSC inhib 82.8
COc1ccc(C(=O)C2CCCN(Cc3ccc4nonc4c3)C2)c(OC)c1 (centres undefined)	T cruzi inh 70
O=c1oc(C2(O)CCCCC2)cc2ccccc12	none (no result: T cruzi inh, aSyn UTR inh, CSC inhib, SKKanGAS inh)
CSc1ccccc1NC(=S)N/N=C/c1cccn1Cc1ccc(F)cc1	none
CSc1nc2nccc(-c3ccc(Cl)cc3)n2n1	none
Cc1nnc(Sc2cc(C(=O)NCCCN(C)Cc3ccccc3)c3ccccc3n2)s1	T cruzi inh 63.8
O=C(N/N=C1\CCCc2ccccc21)c1cccc([N+](=O)[O-])c1	none
CCC(CC)C1=NN2C(=N)/C(=C\c3cc(C)n(-c4cccc(C)c4)c3C)C(=O)N=C2S1	SKKanGAS inh 86
CCOc1ccc(Nc2ccnc3cc(Cl)ccc23)cc1	none
CC(=O)C(Cc1ccccc1)NC(=O)CCl (centres undefined)	none (no result: CSC inhib)
Cc1cc(C)n(CC(=O)N/N=C/c2cc(Br)cc([N+](=O)[O-])c2O)n1	T cruzi inh 65
O=[N+]([O-])c1cccc(-c2csc(N/N=C/c3cccc(O)c3)n2)c1	T cruzi inh inconclusive, CSC inhib 87
COc1ccc(/C=C/c2nc3ccccc3n2C)cc1	aSyn UTR inh 109, CSC inhib 88, SKKanGAS inh 66
COc1ccc(C(=O)Oc2cc(/C=N/NC(N)=S)ccc2OC)cc1	none
CC(=O)Nc1nc2ccccc2n1Cc1ccc(Cl)cc1	T cruzi inh inconclusive, aSyn UTR inh inconclusive, SKKanGAS inh 64
CCN1/C(=C/C=C/C=C/C=C/c2sc3ccccc3[n+]2CC)Sc2ccccc21	none
CCCN(C(=O)C1CC(=O)N(c2ccccc2C(C)CC)C1)C1CCS(=O)(=O)C1 (centres undefined)	none (no result: T cruzi inh, aSyn UTR inh, CSC inhib, SKKanGAS inh)
Cc1cccc(-c2cc3c(N=O)c4ccccc4c-3n[nH]2)c1	T cruzi inh 62 (no result: CSC inhib)
O=C(NCc1cccnc1)C(=O)Nc1cc2c3c(c1)CC(=O)N3CCC2	none
CC(=O)Nc1ccc(NC(=O)CN(c2cccc([N+](=O)[O-])c2)S(C)(=O)=O)cc1	aSyn UTR inh 69
O=C(C1CCN(S(=O)(=O)c2cnc[nH]2)CC1)N1CCN(c2ccc([N+](=O)[O-])cc2)CC1	none
Cc1ccc(NS(=O)(=O)c2cc(NC(=O)c3ccc4c(c3)NC(=O)CS4)ccc2C)c(C)c1	none
CCN(CC)CCCNC1=C(Cl)C(=O)c2ccccc2C1=O	T cruzi inh 79.1, aSyn UTR inh 76.1, CSC inhib 106.6
CC(=O)c1cccc(NC(=O)/C=C/c2ccc([N+](=O)[O-])s2)c1	T cruzi inh 56 (no result: Mdm2 MdmX PPI, CSC inhib)
COc1ccc(C2CC(c3ccccc3F)=NN2c2ccc(S(N)(=O)=O)cc2)cc1 (centres undefined)	none (no result: T cruzi inh, aSyn UTR inh, CSC inhib, SKKanGAS inh)
CC(=O)Nc1ccc(NC(=O)c2cc(-c3cc(C)cc(C)c3O)n[nH]2)cc1	none
Cc1ccsc1/C=C(\C(=O)c1ccc(OC(C)C)cc1)c1nc2ccccc2o1	T cruzi inh 68
CCOc1ccc(CCNC(=O)COC(=O)c2cccnc2SC)cc1OCC	none
CCC(CO)Oc1cc(NCc2ccc(Cl)cc2Cl)c2ncn(C(C)C)c2c1 (centres undefined)	CSC inhib 111 (no result: T cruzi inh, aSyn UTR inh, SKKanGAS inh)
O=C1N/C(=C/c2ccc(N3CCOCC3)o2)C(=O)N1c1ccccc1	CSC inhib 80 (no result: T cruzi inh, Mdm2 MdmX PPI, aSyn UTR inh, SKKanGAS inh)
O=C(NC(=S)Nc1ccc(S(=O)(=O)NC2CCCCC2)cc1)c1cccs1	none
CCn1ncc(S(=O)(=O)Nc2cc(Cl)ccc2C)c1C	none
